Measured values reported in ChEMBL document CHEMBL5678818, “Discovery of potent SOS1 inhibitors that block RAS activation via disruption of the RAS-SOS1 interaction” (Proc Natl Acad Sci U S A, 2019).
Active and inactive are the calls of the source. The calls are words filed in the database; no cut-off is given here.

Key:
[1] = molecular target: Tyrosine-protein kinase ABL2 (Homo sapiens) (UniProt P42684); assay: Inhibition of ABL2 (unknown origin) assessed as residual activity at 100 nM by KINOMEscan analysis relative to control
Chain of Tyrosine-protein kinase ABL2 (Homo sapiens) (P42684 whole entry): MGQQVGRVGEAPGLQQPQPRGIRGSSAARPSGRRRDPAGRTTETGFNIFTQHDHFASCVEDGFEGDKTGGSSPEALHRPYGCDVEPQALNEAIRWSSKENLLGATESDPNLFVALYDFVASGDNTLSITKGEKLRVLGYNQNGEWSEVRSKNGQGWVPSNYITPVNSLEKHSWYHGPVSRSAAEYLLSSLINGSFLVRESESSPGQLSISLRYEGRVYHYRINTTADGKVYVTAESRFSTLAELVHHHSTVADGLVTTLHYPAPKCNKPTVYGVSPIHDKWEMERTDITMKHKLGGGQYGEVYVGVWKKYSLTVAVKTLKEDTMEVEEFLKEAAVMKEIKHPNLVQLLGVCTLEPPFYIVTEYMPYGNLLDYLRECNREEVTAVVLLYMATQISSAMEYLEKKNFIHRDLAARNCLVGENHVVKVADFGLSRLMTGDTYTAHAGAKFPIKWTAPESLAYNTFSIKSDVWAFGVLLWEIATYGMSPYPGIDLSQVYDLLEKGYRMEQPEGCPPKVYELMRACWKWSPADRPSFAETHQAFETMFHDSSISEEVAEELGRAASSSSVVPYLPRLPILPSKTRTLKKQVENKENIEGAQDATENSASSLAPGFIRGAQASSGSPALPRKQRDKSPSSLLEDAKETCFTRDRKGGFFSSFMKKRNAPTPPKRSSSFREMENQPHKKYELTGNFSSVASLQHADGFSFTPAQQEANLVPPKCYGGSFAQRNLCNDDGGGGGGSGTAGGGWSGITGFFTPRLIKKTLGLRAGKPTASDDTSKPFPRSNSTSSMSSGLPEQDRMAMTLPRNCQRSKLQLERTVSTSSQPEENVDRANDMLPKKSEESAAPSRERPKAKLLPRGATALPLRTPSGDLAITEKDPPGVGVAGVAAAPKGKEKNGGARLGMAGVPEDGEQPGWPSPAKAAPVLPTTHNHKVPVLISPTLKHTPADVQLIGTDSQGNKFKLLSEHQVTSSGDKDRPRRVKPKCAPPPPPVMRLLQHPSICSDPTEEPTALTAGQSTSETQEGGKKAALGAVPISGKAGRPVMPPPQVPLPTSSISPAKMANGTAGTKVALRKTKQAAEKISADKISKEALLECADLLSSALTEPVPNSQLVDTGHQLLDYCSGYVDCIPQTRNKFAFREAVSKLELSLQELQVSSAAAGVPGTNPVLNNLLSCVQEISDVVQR

[2] = molecular target: Cyclin-dependent kinase 17 (Homo sapiens) (UniProt Q00537); assay: Inhibition of PCTK2 (unknown origin) assessed as residual activity at 100 nM by KINOMEscan analysis relative to control
Chain of Cyclin-dependent kinase 17 (Homo sapiens) (Q00537 whole entry, looked up): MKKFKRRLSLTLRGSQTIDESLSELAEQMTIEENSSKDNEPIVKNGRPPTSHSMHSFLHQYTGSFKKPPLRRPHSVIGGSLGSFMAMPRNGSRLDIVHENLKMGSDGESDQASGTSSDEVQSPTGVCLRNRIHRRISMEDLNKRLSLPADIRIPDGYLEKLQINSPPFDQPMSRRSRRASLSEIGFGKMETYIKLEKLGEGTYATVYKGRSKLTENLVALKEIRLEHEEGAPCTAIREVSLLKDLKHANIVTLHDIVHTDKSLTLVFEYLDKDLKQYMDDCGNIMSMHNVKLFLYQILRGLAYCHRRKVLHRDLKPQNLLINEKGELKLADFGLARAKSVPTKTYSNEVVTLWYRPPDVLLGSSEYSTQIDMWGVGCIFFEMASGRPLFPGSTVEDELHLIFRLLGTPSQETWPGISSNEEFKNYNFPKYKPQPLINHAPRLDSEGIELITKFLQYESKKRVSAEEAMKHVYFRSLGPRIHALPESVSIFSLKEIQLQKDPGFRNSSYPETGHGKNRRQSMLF

[3] = molecular target: T1, Serine/threonine-protein kinase LATS1 (Homo sapiens) (UniProt O95835); assay: Inhibition of LATS1 (unknown origin) assessed as residual activity at 100 nM by KINOMEscan analysis relative to control
T1 sequence (whole entry): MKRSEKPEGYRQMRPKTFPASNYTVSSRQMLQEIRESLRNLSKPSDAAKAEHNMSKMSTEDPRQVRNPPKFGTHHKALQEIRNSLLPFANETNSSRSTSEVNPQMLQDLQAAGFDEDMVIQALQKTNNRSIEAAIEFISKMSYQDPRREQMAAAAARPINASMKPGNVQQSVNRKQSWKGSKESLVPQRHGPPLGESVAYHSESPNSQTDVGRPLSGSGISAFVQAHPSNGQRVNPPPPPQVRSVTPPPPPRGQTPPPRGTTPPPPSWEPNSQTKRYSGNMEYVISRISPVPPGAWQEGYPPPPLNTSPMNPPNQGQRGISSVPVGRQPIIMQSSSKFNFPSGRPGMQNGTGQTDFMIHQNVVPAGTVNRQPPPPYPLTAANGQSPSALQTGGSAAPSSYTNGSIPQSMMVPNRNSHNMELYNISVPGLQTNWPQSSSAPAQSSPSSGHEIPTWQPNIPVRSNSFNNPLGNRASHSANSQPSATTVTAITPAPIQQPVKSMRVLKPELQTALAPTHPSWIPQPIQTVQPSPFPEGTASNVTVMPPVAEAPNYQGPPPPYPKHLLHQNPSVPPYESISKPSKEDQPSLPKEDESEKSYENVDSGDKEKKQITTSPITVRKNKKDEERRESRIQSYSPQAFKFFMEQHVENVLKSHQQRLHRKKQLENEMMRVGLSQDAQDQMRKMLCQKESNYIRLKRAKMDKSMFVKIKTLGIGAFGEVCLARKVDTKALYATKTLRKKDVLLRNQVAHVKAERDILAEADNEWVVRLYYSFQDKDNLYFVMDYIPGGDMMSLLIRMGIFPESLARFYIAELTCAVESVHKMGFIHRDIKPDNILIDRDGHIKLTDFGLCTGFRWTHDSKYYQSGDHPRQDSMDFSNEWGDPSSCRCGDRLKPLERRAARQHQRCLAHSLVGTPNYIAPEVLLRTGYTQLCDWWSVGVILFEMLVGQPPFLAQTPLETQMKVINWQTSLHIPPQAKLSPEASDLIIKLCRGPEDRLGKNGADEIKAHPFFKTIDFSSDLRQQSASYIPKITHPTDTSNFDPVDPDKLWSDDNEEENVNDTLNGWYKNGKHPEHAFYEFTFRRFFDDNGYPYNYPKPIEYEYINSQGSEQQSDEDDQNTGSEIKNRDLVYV

[4] = molecular target: T2, Serine/threonine-protein kinase TNNI3K (Homo sapiens) (UniProt Q59H18); assay: Inhibition of TNNI3K (unknown origin) assessed as residual activity at 100 nM by KINOMEscan analysis relative to control
T2 sequence (whole entry): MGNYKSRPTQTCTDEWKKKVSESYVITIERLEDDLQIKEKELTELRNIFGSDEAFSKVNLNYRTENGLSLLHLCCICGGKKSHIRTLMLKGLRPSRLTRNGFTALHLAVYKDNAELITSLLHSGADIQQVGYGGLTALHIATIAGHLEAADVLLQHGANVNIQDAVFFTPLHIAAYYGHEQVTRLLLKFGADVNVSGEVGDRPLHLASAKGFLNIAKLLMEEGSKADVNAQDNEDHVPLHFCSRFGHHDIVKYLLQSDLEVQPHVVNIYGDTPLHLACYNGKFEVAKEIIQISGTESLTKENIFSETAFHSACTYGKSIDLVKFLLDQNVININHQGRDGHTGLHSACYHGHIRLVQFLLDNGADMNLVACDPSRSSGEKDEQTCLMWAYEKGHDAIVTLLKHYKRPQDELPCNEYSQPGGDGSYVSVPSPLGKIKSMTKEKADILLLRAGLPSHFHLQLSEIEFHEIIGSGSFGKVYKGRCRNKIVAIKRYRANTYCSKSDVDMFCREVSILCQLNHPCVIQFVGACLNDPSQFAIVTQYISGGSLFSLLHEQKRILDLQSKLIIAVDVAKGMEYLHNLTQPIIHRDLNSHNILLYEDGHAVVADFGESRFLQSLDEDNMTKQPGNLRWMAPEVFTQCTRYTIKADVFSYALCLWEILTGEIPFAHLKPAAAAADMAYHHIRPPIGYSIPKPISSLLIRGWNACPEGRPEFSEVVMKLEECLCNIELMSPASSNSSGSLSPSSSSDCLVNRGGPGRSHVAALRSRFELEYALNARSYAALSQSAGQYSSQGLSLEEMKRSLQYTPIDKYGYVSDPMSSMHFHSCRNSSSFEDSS

[5] = test system: K562; assay: Effect on total ERK level in human K562 cells incubated for 60 mins by HTRF analysis; format: functional, cell-based
In short: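 K-562 cells (wild-type KRAS) were sourced from ATCC. Cells were incubated with compound for 60 min, and total ERK was quantified alongside pERK.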

SMILES	Activity [1] [%]	Activity [2] [%]	Activity [3] [%]	Activity [4] [%]	Activity [5]
COc1cc2ncnc(N[C@H](C)c3cccc4ccccc34)c2cc1OC	81	86	97	85	
CNCc1ccccc1-c1csc([C@@H](C)Nc2nc(C)nc3cc(OC)c(OC)cc23)c1 [BAY-293]					inactive
